Results taken from ChEMBL document CHEMBL3856197 (Eur J Med Chem, 2016).
Active and inactive are the calls of the source. The rule behind the calls is not given here.

What was measured:
Mus musculus [1] = species: Mus musculus; assay: Cytotoxicity against BMOL-NT cells assessed as induction of cell death up to 100 uM; type: toxicity, cell-based
Procedure, shortened: (§1)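 Mouse bipotential oval (liver progenitor) line BMOL-NT (passage <15) grown in Williams' E medium with 5% FBS, EGF, IGF-II and insulin. Plated at 1,500 cells/well; next day compound added as a 2x solution to give 1x final. Confluency imaged on Cellavista twice daily for 5 days or until 80% confluent. Growth curves plotted from log confluency; doubling time taken from the log-phase linear portion.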

[2] = Growth inhibition of BMOL-NT cells; type: cell-based; details: mouse
Procedure, shortened: (§2)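 BMOL-NT (low passage, p<15) or BMOL-T (p>30) mouse liver progenitor cells in Williams' E medium. Seeded at 1,500 (NT) or 1,000 (T) cells per well, allowed to attach, then compound added as 2x solution to 1x final. Cellavista imaging twice daily for 5 days or until 80% confluent. Log % well coverage plotted against time; doubling time taken from log-phase linear portion.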

Mus musculus [3] = species: Mus musculus; assay: Cytotoxicity against BMOL-NT cells assessed as induction of cell death at 100 uM; type: toxicity, cell-based; procedure, shortened: as §1
Mus musculus [4] = species: Mus musculus; assay: Cytotoxicity against BMOL-NT cells assessed as cell growth inhibition at 10 uM; type: toxicity, cell-based; procedure, shortened: as §2
[5] = Growth inhibition of BMOL-T cells; type: functional; details: Mus musculus; procedure, shortened: as §2
BMOL-T [6] = assay: Anticancer activity against BMOL-T cells assessed as cell growth inhibition at 10 uM; type: functional, cell-based; details: Mus musculus; procedure, shortened: as §2
BMOL-T [7] = assay: Anticancer activity against BMOL-T cells assessed as cell growth inhibition at 100 uM; type: functional, cell-based; details: Mus musculus; procedure, shortened: as §2
[8] = Antimitotic activity against BMOL-NT cells assessed as reduction in mitotic index at 10 uM measured after 3 days by phosphohistone H3 staining-based method; type: cell-based; set-up: scale not given: the % may be the effect or the level left; details: mouse, 72 h
Procedure, shortened: (§3)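 BMOL-NT or BMOL-T cells, compound at 10 μM for three days. Fixed in 4% paraformaldehyde/0.1% Triton X-100, then phospho-histone H3 antibody 60 min at room temperature with nuclear counterstain, Cellavista imaging. Colcemid 1 μg/mL overnight as positive control. Mitotic index is % positive cells per well, mean of replicate wells, three cell lots.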

[9] = Growth inhibition of BMOL-T cells assessed as increase in doubling time at 8 uM after 2 days relative to control; type: functional, Mus musculus; set-up: scale not given: the % may be the effect or the level left; procedure, shortened: as §2
[10] = Antimitotic activity against BMOL-T cells assessed as mitotic index at 10 uM measured after 3 days by phosphohistone H3 staining-based method relative to control; type: functional, Mus musculus; procedure, shortened: as §3
[11] = Induction of apoptosis in BMOL-T cells assessed as increase in fragmented DNA at 10 uM measured after 3 days relative to control; type: functional, Mus musculus
Procedure, shortened: (§4)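 BMOL-NT or BMOL-T cells, compound at 10 μM for three days. Fixed in 4% paraformaldehyde/0.1% Triton X-100, DNA fragmentation labelling reaction 60 min at 37 °C, nuclear dye 5 min, Cellavista imaging. Cisplatin 8 μg/mL for 24 h as positive control. Apoptotic index is % cells with fragmented DNA per well, three cell lots.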

[12] = Anticancer activity against BMOL-T cells assessed as doubling time at 0 to 6 uM; type: functional, Mus musculus; procedure, shortened: as §2
[13] = Anticancer activity against BMOL-T cells assessed as doubling time at 10 uM; type: functional, Mus musculus; procedure, shortened: as §2
[14] = Induction of apoptosis in BMOL-NT cells assessed as increase in fragmented DNA at 10 uM measured after 3 days relative to control; type: cell-based; details: mouse, 72 h; procedure, shortened: as §4
[15] = Anticancer activity against BMOL-T cells assessed as doubling time at 8 uM; type: functional, Mus musculus; procedure, shortened: as §2
[16] = Growth inhibition of BMOL-T cells assessed as increase in doubling time at 10 uM after 2 days relative to control; type: functional, Mus musculus; set-up: scale not given: the % may be the effect or the level left; procedure, shortened: as §2
Mus musculus [17] = species: Mus musculus; assay: Cytotoxicity against BMOL-NT cells assessed as doubling time at 0 to 10 uM; type: toxicity, cell-based; procedure, shortened: as §2
[18] = molecular target: T1, Nuclear factor NF-kappa-B p100 subunit (Mus musculus) (UniProt Q9WTK5); assay: Inhibition of NF-kappaB2 in BMOL-T cells assessed as reduction in p52 formation by western blot analysis relative to control; type: cell-based; details: concentration not given here
T1 sequence (whole entry): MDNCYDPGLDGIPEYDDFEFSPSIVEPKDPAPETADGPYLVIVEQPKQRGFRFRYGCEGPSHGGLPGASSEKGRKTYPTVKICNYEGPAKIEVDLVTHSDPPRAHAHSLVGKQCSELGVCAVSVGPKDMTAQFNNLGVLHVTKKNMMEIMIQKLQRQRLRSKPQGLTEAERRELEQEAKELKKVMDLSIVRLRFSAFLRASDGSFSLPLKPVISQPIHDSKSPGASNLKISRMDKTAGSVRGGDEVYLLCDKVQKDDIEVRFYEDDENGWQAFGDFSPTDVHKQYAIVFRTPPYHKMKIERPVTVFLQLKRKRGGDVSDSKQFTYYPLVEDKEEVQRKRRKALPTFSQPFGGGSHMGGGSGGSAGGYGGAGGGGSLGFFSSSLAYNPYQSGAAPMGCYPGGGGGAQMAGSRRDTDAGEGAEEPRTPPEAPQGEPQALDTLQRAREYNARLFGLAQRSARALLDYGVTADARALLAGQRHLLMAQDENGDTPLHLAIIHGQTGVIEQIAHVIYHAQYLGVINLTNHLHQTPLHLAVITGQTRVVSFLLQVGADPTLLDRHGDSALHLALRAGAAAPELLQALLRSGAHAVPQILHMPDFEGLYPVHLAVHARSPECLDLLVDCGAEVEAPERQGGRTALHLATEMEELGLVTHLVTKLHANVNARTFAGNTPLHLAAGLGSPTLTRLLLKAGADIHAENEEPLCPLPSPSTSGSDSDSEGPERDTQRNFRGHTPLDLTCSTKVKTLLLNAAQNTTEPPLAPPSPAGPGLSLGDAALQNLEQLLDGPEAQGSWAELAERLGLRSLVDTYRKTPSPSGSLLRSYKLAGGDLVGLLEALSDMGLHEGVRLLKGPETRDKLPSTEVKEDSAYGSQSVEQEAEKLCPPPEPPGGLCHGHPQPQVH
Procedure, shortened: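 BMOL-T cells exposed to compound as in the growth assay, lysed in DISC buffer. Western blot with primary antibodies overnight and HRP secondaries 1 h, all diluted in 5% skim milk in TBS-T, chemiluminescent detection. Bands normalised to β-actin; p52/p100 ratio and phospho-p65 compared with control.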

[19] = test system: BMOL-NT cells (Mus musculus); assay: Growth inhibition of BMOL-NT cells at 10 uM after 2 days relative to control; details: 48 h, read-out: GI
[20] = Growth inhibition of BMOL-NT cells assessed as increase in doubling time at 8 uM after 2 days relative to control; type: cell-based; set-up: scale not given: the % may be the effect or the level left; details: mouse, 48 h; procedure, shortened: as §2
[21] = Growth inhibition of BMOL-NT cells assessed as population doubling time at 1 uM (reference value: 29 to 32.5 hrs); type: cell-based; details: mouse; procedure, shortened: as §2
[22] = Growth inhibition of BMOL-NT cells assessed as doubling time at 8 uM (reference value: 29 to 32.5 hrs); type: cell-based; details: mouse; procedure, shortened: as §2
[23] = Growth inhibition of BMOL-NT cells assessed as doubling time at 10 uM (reference value: 29 to 32.5 hrs); type: cell-based; details: mouse; procedure, shortened: as §2
[24] = Growth inhibition of BMOL-T cells assessed as doubling time at 0.5 uM (reference value: 27 to 34 hrs); type: functional, Mus musculus; procedure, shortened: as §2
[25] = Growth inhibition of BMOL-NT cells assessed as increase in doubling time at 10 uM after 2 days relative to control; type: cell-based; set-up: scale not given: the % may be the effect or the level left; details: mouse, 48 h; procedure, shortened: as §2
[26] = Growth inhibition of BMOL-T cells assessed as doubling time at 8 uM (reference value: 27 to 34 hrs); type: functional, Mus musculus; procedure, shortened: as §2
[27] = Growth inhibition of BMOL-T cells assessed as doubling time at 2 uM (reference value: 27 to 34 hrs); type: functional, Mus musculus; procedure, shortened: as §2
[28] = Growth inhibition of BMOL-NT cells assessed as population doubling time at 2 uM (reference value: 29 to 32.5 hrs); type: cell-based; details: mouse; procedure, shortened: as §2
[29] = Growth inhibition of BMOL-T cells assessed as doubling time at 1 uM (reference value: 27 to 34 hrs); type: functional, Mus musculus; procedure, shortened: as §2
[30] = Growth inhibition of BMOL-NT cells assessed as population doubling time at 0.5 uM (reference value: 29 to 32.5 hrs); type: cell-based; details: mouse; procedure, shortened: as §2
[31] = Growth inhibition of BMOL-T cells assessed as doubling time at 10 uM (reference value: 27 to 34 hrs); type: functional, Mus musculus; procedure, shortened: as §2
[32] = Growth inhibition of BMOL-NT cells assessed as doubling time at 4 uM (reference value: 29 to 32.5 hrs); type: cell-based; details: mouse; procedure, shortened: as §2

O=CC#Cc1cccc2c1C(=O)N(C1CCC(=O)NC1=O)C2=O (racemic)
Activity (Mus musculus [1]): Non-Toxic

O=CC#Cc1ccc2c(c1)C(=O)N(C1CCC(=O)NC1=O)C2=O (stereo not drawn)
Activity (Mus musculus [1]): Non-Toxic

O=C1CCC(N2C(=O)c3ccccc3C2=O)C(=O)N1 (stereo not drawn) [THALIDOMIDE]
GI50 [2]: 100 µM | Activity (Mus musculus [3]): Toxic

Nc1cccc2c1CN(C1CCC(=O)NC1=O)C2=O (stereo not drawn) [LENALIDOMIDE]
GI50 [2]: 100 µM | Activity (Mus musculus [3]): Toxic

CCCCCc1ccc(Nc2ccc3c(c2)C(=O)N(C2CCC(=O)NC2=O)C3=O)cc1 (stereo not drawn)
GI50 [2]: 60 µM | Activity (Mus musculus [4]): Non-Toxic | GI50 [5]: 60 µM | growth inhibition (GI) (BMOL-T [6]): Active

CCCCCc1ccc(Nc2cccc3c2C(=O)N(C2CCC(=O)NC2=O)C3=O)cc1 (stereo not drawn)
growth inhibition (GI) (BMOL-T [7]): Active | GI50 [2]: 100 µM | GI50 [5]: 100 µM | Activity (Mus musculus [3]): Toxic

CC(C)c1ccc(Nc2cccc3c2C(=O)N(C2CCC(=O)NC2=O)C3=O)cc1 (stereo not drawn)
Activity [8]: Non-Toxic | GI50 [2]: 60 µM | Activity [9]: 11% | Activity (Mus musculus [4]): Non-Toxic | GI50 [5]: 40 µM | Activity [10]: 34% | fold change (FC) [11]: 1.6 - 4 | Time [12]: 23 h | Time [13]: 30 h | growth inhibition (GI) (BMOL-T [6]): Active | fold change (FC) [14]: 1.5 | Time [15]: 26 h | Activity [16]: 26 - 27% | Time (Mus musculus [17]): 31 h | inhibition [18]: 30%

CNC(=O)c1cc(Oc2ccc(NC(=O)Nc3ccc(Cl)c(C(F)(F)F)c3)cc2)ccn1 [SORAFENIB]
inhibition of growth at 10 µM [19]: 70% | Activity [20]: 100 to 128% | Activity [8]: 66 to 87% | Time [21]: 32.5 to 34.7 h | Time [22]: 58 to 74 h | Activity [9]: 36 - 144% | Time [23]: 68 h | Activity [10]: 62% | fold change (FC) [11]: 38 | Time [24]: 28.05 to 35 h | Activity [25]: 101 to 134% | Time [26]: 65 to 66 h | Time [27]: 34.4 to 35 h | Time [28]: 33.3 to 33.7 h | Time [29]: 33.2 to 34.2 h | fold change (FC) [14]: 2.5 to 18.1 | Time [30]: 31.9 to 32.5 h | Time [31]: 79 h | Activity [16]: 193 - 235% | Time [32]: 37.4 to 37.9 h

CC(C)(C)c1ccc(Nc2ccc3c(c2)C(=O)N(C2CCC(=O)NC2=O)C3=O)cc1 (stereo not drawn)
growth inhibition (GI) (BMOL-T [7]): Active | GI50 [2]: 100 µM | GI50 [5]: 100 µM | Activity (Mus musculus [3]): Toxic
